Results as given in ChEMBL document CHEMBL4342500, “Modulating Heparanase Activity: Tuning Sulfation Pattern and Glycosidic Linkage of Oligosaccharides” (J Med Chem, 2020).
The source made the active and inactive calls. The rule behind the calls is not given here.

How the values were obtained:
[1] = target: T1, Heparanase (Homo sapiens) (UniProt Q9Y251); assay: Inhibition of human recombinant heparanase assessed as reduction in [35S] labeled ECM degradation at 10 ug/ml incubated for 5 hrs relative to control
T1 sequence (whole entry): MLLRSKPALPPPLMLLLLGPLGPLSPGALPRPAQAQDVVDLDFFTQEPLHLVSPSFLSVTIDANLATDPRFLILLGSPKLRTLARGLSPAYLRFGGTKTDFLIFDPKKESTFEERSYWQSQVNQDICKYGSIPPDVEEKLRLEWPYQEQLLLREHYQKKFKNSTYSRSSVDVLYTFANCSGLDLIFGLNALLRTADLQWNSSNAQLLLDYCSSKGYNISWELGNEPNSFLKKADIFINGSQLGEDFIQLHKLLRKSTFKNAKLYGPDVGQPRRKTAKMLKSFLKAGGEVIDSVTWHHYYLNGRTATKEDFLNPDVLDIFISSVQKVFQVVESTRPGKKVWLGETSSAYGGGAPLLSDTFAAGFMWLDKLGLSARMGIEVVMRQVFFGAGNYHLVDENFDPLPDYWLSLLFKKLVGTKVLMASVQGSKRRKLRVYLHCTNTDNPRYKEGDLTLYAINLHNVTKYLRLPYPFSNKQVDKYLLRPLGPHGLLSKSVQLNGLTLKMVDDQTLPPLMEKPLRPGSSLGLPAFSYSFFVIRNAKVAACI
Procedure, shortened: (§1)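 [35S]sulfate-labeled ECM on 35 mm dishes incubated 5 h at 37 °C with recombinant human heparanase (0.5 ng/ml), with or without inhibitor, in 1 ml containing 50 mM NaCl, 1 mM DTT, 1 mM CaCl2, 10 mM phosphate-citrate pH 6.0. Released material gel-filtered on Sepharose 6B, eluted with PBS; 0.2 ml fractions counted for radioactivity.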

MIN6 [2] = assay: Inhibition of ROS production in mouse MIN6 cells at 15 uM incubated for 24 hrs by mitochondrial ROS probe staining based fluorescence microscopic method; assay type: functional, cell-based
Procedure, shortened: (§2)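 MIN6 mouse insulinoma cells in high-glucose DMEM, 10% FBS, 50 μM β-mercaptoethanol, seeded in 4-well slide chambers. At ~50% confluency, switched to conditioned medium from heparanase-producing or control CHO cells and given PBS vehicle or inhibitor for 24 h. Stained with mitochondrial ROS tracker (100 nM); fluorescence imaged by microscopy and extent/intensity quantified.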

MIN6 [3] = assay: Inhibition of ROS production in mouse MIN6 cells assessed as reduction in SOD1 mRNA level at 15 uM incubated for 24 hrs by qRT-PCR analysis; assay type: functional, cell-based
Procedure, shortened: (§3)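 MIN6 cells grown in high-glucose DMEM/10% FBS/50 μM β-mercaptoethanol, cultured at ~50% confluency in conditioned medium from heparanase-producing or control CHO cells with PBS vehicle or inhibitor for 24 h. Total RNA extracted with Trizol; cDNA made from 500 ng RNA; transcripts measured by quantitative real-time PCR.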

Platelet factor 4 = target: T2, Platelet factor 4 (Homo sapiens, UniProt P02776); assay: Binding affinity to PF4 (unknown origin) by BLI assay
T2 sequence (P02776 whole entry): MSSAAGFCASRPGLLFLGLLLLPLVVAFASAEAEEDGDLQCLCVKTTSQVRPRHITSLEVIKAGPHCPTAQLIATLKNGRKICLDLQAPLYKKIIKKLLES
Procedure, shortened: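 PF4 (100 nM) mixed with ligand (0.08-250 μM trisaccharide; heparin 0.4-400 nM); free PF4 probed against biotin-heparin (5 μg/mL, 18 kDa) loaded on streptavidin biosensors. Mass-transport conditions; response fitted to a solution-affinity equation.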

[4] = target: T1, Heparanase (Homo sapiens); assay: Inhibition of human recombinant heparanase assessed as reduction in [35S] labeled ECM degradation at 50 ug/ml incubated for 5 hrs relative to control; procedure, shortened: as §1
MIN6 [5] = assay: Inhibition of heparanase (unknown origin) assessed as reduction in ROS production in mouse MIN6 cells co-incubated with heparanase-producing CHO cells at 15 uM incubated for 24 hrs by mitochondrial ROS probe staining based fluorescence microscopic method; assay type: functional, cell-based; procedure, shortened: as §2
[6] = target: T1, Heparanase (Homo sapiens); assay: Inhibition of heparanase (unknown origin) assessed as reduction in ROS-mediated ERO1alpha mRNA level in mouse MIN6 cells co-incubated with heparanase-producing CHO cells at 15 uM incubated for 24 hrs by qRT-PCR analysis; assay type: cell-based; procedure, shortened: as §3
MIN6 [7] = assay: Inhibition of ROS production in mouse MIN6 cells assessed as reduction in ERO1alpha mRNA level at 15 uM incubated for 24 hrs by qRT-PCR analysis; assay type: functional, cell-based; procedure, shortened: as §3
Prothrombin = Prothrombin (Homo sapiens, UniProt P00734); assay: Inhibition of coagulation factor 2a (unknown origin) incubated for 2 mins in presence of AT3 by chromogenic substrate based […] assay
Procedure, shortened: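 Two-stage chromogenic anti-FIIa: sample (heparin 0.002-500 nM or trisaccharide 3.9-4000 nM) with ATIII (0.01 IU), 2 min at 37 °C; FIIa (1.2 nkat) added, 2 min at 37 °C; chromogenic substrate added, stopped after 2 min with citric acid (20 g/L). A405 read in triplicate; reverse-order sample blank subtracted.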

Coagulation factor X = Coagulation factor X (Homo sapiens, UniProt P00742); assay: Inhibition of coagulation factor 10a (unknown origin) incubated for 2 mins in presence of AT3 by chromogenic substrate based […] assay
Sequence of Coagulation factor X (P00742 41-179 limits assumed): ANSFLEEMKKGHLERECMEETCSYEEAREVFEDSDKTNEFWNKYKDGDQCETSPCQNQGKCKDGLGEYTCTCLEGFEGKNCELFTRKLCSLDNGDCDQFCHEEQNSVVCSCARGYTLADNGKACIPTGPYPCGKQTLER
Sequence of Coagulation factor X (P00742 235-488 limits assumed): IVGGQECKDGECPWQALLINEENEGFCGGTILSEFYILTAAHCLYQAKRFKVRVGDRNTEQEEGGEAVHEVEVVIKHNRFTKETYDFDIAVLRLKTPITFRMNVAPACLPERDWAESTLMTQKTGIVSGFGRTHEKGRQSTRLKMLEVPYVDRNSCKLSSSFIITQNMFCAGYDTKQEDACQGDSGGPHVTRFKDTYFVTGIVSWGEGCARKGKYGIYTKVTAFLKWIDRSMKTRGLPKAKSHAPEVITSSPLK
Procedure, shortened: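 Two-stage chromogenic anti-FXa: sample (heparin 0.002-500 nM or trisaccharide 3.9-4000 nM) with ATIII (0.04 IU), 2 min at 37 °C; FXa (0.32 μg) added, 2 min at 37 °C; chromogenic substrate added, stopped after 2 min with citric acid (20 g/L). Absorbance at 405 nm in triplicate, minus reverse-order sample blank.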

Heparanase = target: T3, Heparanase (Homo sapiens, UniProt Q9Y251); assay: Inhibition of heparanase (unknown origin) using biotin-heparan sulfate-Eu cryptate as substrate preincubated for 10 mins followed by substrate addition and measured after 60 mins by TR-FRET assay
T3 sequence (Q9Y251 whole entry): T1 sequence (whole entry)

[8] = target: T1, Heparanase (Homo sapiens); assay: Inhibition of heparanase (unknown origin) assessed as reduction in ROS-mediated SOD1 mRNA level in mouse MIN6 cells co-incubated with heparanase-producing CHO cells at 15 uM incubated for 24 hrs by qRT-PCR analysis; assay type: cell-based; procedure, shortened: as §3

Compound	inhibition [1]	inhibition (MIN6 [2])	inhibition (MIN6 [3])	Kd (Platelet factor 4)	inhibition [4]	inhibition (MIN6 [5])	inhibition [6]	inhibition (MIN6 [7])	IC50 (Prothrombin)	IC50 (Coagulation factor X)	IC50 (Heparanase)	inhibition [8]
O=C(O)[C@H]1O[C@@H](O[C@H]2[C@H](O)[C@@H](NS(=O)(=O)O)[C@@H](OCCNS(=O)(=O)O)O[C@@H]2COS(=O)(=O)O)[C@H](O)[C@@H](O)[C@@H]1O[C@H]1O[C@H](COS(=O)(=O)O)[C@@H](O)[C@H](O)[C@H]1NS(=O)(=O)O	50%	Active	Active	16000 nM	100%	Active	Active	Active	> 2000 nM	> 2000 nM	393 nM	Active
CO[C@H]1O[C@H](COS(=O)(=O)O)[C@@H](O[C@@H]2O[C@@H](C(=O)O)[C@@H](O[C@H]3O[C@H](COS(=O)(=O)O)[C@@H](O[C@@H]4O[C@H](C(=O)O)[C@@H](O[C@H]5O[C@H](COS(=O)(=O)O)[C@@H](O)[C@H](O)[C@H]5NS(=O)(=O)O)[C@H](O)[C@H]4O)[C@H](OS(=O)(=O)O)[C@H]3NS(=O)(=O)O)[C@H](O)[C@H]2OS(=O)(=O)O)[C@H](O)[C@H]1NS(=O)(=O)O [FONDAPARINUX]	–	–	–	–	–	–	–	–	–	11 nM	–	–
O=C(O)[C@H]1O[C@@H](O[C@H]2[C@H](O)[C@@H](NS(=O)(=O)O)[C@H](OCCNS(=O)(=O)O)O[C@@H]2COS(=O)(=O)O)[C@H](O)[C@@H](O)[C@@H]1O[C@H]1O[C@H](COS(=O)(=O)O)[C@@H](O)[C@H](O)[C@H]1NS(=O)(=O)O	–	–	–	–	–	–	–	–	–	–	42100 nM	–
